Test results: ChEMBL document CHEMBL2176883, “Aminopiperidine sulfonamide Cav2.2 channel inhibitors for the treatment of chronic pain” (J Med Chem, 2012)

How the values were obtained:
[1] = biological target: T1, Voltage-dependent N-type calcium channel subunit alpha-1B (Homo sapiens, UniProt Q00975); assay: Inhibition of Cav2.2 expressed HEK293 cells assessed as inhibition of calcium flux at 1 uM by FLIPR assay; assay type: cell-based
In short: (§1)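 Calcium influx was read with a calcium-sensitive dye on FLIPR Tetra in CBK cells expressing α1B-1, α2-δ and β3a with Kir2.3. Cells were preincubated with compound in 30 mM K+, then channels were opened by 1:1 addition of 140 mM K+ solution. Compounds were screened at 1 μM, then titrated over 10 points (0.001–30 μM) in quadruplicate, mean ± SD. Values are averages of n ≥ 3.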
Target sequence in this assay (Q00975 whole entry, looked up): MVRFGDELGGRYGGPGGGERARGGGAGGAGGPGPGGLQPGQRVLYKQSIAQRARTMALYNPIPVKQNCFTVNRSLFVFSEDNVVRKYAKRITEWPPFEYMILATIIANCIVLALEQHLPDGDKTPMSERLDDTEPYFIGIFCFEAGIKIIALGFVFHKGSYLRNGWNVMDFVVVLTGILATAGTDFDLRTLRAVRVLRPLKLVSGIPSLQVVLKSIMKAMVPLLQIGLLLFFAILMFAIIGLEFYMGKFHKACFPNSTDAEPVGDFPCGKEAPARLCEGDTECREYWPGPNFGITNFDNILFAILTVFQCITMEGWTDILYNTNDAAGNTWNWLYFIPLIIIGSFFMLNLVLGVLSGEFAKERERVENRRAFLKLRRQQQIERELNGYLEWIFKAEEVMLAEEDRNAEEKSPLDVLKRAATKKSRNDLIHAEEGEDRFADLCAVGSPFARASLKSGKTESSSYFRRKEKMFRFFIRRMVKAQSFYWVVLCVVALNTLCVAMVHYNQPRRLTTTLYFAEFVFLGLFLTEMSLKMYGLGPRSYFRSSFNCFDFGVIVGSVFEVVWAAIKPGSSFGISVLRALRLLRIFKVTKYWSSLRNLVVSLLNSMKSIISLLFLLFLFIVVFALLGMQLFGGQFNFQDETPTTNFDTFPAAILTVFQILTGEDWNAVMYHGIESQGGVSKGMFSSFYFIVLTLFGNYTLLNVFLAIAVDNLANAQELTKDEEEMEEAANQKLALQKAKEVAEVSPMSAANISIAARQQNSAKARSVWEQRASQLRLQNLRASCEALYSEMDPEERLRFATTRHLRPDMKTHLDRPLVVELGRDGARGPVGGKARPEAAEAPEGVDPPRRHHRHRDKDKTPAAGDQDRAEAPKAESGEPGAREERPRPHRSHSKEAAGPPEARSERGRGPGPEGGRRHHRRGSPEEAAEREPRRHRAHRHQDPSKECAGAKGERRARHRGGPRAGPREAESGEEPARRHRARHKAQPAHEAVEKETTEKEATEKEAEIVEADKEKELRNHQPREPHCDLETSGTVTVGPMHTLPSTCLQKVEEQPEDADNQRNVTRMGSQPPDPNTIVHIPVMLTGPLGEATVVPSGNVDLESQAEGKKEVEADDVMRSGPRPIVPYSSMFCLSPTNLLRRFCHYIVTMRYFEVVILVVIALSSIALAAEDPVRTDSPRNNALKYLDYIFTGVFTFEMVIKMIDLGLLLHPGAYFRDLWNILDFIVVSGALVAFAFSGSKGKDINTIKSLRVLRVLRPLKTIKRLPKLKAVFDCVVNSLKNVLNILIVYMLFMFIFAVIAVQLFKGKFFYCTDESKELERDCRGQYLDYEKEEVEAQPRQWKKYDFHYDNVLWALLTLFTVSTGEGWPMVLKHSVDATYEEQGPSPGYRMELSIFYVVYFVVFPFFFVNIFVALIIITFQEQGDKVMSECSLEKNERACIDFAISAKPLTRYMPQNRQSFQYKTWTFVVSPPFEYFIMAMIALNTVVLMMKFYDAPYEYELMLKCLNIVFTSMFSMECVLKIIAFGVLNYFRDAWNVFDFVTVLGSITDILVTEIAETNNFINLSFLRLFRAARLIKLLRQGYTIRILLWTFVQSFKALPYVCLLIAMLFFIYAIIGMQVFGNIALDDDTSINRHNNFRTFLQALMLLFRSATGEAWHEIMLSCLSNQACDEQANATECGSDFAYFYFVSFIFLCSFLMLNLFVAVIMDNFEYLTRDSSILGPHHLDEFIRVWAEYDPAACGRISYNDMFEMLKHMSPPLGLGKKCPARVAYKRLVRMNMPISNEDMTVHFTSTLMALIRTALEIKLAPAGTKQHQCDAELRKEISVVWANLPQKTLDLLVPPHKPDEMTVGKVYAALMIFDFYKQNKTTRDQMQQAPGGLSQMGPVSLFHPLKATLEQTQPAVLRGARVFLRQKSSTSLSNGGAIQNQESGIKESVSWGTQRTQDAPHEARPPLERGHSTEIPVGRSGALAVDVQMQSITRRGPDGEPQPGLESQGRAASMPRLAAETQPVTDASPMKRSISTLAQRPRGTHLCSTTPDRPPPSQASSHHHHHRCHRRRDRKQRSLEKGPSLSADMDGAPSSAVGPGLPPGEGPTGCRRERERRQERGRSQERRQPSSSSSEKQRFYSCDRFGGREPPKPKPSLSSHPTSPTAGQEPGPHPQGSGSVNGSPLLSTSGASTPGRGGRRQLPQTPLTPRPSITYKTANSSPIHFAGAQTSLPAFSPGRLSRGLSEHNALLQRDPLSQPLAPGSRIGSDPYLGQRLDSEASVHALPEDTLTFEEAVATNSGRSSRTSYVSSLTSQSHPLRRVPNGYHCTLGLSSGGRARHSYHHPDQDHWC

Cav1.2 [2] = biological target: T2, Cav1.2 (Homo sapiens, UniProt Q13936); assay: Inhibition of Cav1.2 assessed as inhibition of calcium flux at 3 uM by cell based FLIPR assay
In short: (§2)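 Cav1.2 counterscreen using a related calcium-influx FLIPR assay, run as % inhibition at single concentrations or as a titration.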

Cav1.2 [3] = biological target: T2, Cav1.2; assay: Inhibition of Cav1.2 assessed as inhibition of calcium flux at 1 uM by cell based FLIPR assay; in short: as §2
hERG [4] = biological target: T3, hERG (Homo sapiens, UniProt Q12809); assay: Displacement of [35S]-MK-0499 from human ERG at 10 uM; conditions: probe [35S]-MK-0499
In short: (§3)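 hERG binding was measured as displacement of 35S-labeled MK-0499 at single test concentrations.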

hERG [5] = biological target: T3, hERG; assay: Displacement of [35S]-MK-0499 from human ERG at 1 uM; conditions: probe [35S]-MK-0499; in short: as §3
[6] = biological target: T1, Voltage-dependent N-type calcium channel subunit alpha-1B; assay: Inhibition of Cav2.2 expressed HEK293 cells assessed as inhibition of calcium flux by FLIPR assay in presence of 30 mM of potassium; assay type: cell-based; in short: as §1
Target sequence in this assay (Q00975 whole entry): as the sequence (Q00975 whole entry, looked up) above

Rattus norvegicus [7] = assay: Antinociceptive activity in rat assessed as reversal of complete Freund's adjuvant-induced pain at 3 mg/kg, iv after 3 hrs; assay type: functional
Rattus norvegicus [8] = assay: Antinociceptive activity in rat assessed as reversal of complete Freund's adjuvant-induced pain at 3 mg/kg, iv after 1 hr; assay type: functional
[9] = Half life in rat at 3 mg/kg, po and 1 mg/kg, iv; assay type: ADME, organism-based; conditions: in vivo
In short: (§4)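 Rat pharmacokinetics from iv and po arms: 0.6 mg/kg iv with 1.8 mg/kg po, or 1 mg/kg iv with 3 mg/kg po. AUC was normalized to po dose (μM·h·kg/mg). Clearance (mL/min/kg) and half-life come from the iv arm, and F% is oral bioavailability.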

[10] = Plasma clearance in rat at 3 mg/kg, po and 1 mg/kg, iv; assay type: ADME, organism-based; in short: as §4
Rattus norvegicus [11] = assay: Dose normalized AUC in rat at 1.8 mg/kg, po and 0.6 mg/kg, iv; assay type: ADME, organism-based; conditions: in vivo; in short: as §4
[12] = Oral bioavailability in rat at 3 mg/kg; assay type: ADME, organism-based; conditions: in vivo; in short: as §4
[13] = Metabolic stability in rat liver microsomes assessed as compound remaining at 1 uM after 1 hr; assay type: ADME, Microsome; conditions: read-out: Stability
In short: (§5)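 Compound at 1 μM was incubated with human or rat liver microsomes (1 mg/mL) for 1 h, and the percentage of parent remaining was determined.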

[14] = Metabolic stability in human liver microsomes assessed as compound remaining at 1 uM after 1 hr; assay type: ADME, Microsome; conditions: read-out: Stability; in short: as §5

T2 sequence (Q13936 whole entry): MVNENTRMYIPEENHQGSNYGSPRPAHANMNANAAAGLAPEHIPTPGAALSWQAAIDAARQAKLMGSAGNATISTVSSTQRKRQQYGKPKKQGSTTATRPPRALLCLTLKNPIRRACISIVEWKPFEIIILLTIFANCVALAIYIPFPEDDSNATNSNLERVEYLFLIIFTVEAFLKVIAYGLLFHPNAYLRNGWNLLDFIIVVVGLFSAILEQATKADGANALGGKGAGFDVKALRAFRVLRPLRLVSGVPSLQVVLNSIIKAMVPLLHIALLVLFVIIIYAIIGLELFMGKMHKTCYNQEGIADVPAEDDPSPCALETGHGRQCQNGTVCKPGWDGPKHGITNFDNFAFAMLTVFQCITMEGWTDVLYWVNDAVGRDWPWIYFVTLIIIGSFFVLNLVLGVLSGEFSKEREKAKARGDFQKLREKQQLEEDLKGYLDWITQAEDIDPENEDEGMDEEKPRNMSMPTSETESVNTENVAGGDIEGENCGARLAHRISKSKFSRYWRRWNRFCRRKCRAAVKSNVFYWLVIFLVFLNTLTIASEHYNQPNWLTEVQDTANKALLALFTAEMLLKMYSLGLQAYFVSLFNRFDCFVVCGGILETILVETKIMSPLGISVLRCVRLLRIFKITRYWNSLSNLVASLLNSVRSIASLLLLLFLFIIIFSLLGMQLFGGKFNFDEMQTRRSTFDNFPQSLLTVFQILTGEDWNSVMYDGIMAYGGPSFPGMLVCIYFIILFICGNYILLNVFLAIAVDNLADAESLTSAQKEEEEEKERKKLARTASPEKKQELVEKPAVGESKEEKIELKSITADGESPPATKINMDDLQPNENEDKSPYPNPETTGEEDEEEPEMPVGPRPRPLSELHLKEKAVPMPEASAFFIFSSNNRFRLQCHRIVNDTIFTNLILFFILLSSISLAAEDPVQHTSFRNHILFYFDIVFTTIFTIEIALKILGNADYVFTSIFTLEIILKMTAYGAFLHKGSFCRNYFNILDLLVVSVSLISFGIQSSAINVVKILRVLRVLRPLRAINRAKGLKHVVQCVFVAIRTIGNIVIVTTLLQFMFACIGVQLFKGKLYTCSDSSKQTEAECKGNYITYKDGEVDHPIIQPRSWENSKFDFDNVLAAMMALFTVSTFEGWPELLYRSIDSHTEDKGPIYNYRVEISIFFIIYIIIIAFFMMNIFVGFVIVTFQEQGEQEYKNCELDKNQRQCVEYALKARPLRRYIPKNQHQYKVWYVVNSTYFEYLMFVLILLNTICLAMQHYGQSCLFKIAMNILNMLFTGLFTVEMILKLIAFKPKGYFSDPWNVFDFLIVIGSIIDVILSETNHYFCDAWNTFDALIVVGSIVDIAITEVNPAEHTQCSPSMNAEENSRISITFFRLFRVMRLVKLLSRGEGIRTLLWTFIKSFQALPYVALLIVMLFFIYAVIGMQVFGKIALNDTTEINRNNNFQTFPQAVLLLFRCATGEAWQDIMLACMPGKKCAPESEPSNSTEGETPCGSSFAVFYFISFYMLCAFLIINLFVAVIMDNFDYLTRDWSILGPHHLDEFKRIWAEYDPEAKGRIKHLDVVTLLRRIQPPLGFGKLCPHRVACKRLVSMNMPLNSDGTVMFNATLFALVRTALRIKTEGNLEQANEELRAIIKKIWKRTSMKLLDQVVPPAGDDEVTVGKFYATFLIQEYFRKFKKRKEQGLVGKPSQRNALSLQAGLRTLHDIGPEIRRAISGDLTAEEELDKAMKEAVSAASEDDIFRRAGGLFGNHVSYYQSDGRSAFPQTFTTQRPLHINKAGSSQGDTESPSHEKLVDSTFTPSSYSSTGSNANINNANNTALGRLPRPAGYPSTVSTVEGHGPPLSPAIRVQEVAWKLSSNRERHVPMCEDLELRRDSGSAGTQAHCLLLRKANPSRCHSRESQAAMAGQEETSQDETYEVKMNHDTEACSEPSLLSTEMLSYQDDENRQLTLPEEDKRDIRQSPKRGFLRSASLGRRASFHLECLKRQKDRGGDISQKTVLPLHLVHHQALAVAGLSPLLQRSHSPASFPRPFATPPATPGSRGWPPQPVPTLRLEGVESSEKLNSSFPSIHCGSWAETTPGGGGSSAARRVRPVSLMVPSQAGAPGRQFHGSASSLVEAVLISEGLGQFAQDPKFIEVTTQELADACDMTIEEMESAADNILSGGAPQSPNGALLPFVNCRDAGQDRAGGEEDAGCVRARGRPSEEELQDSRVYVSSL

Row | SMILES | inhibition [1] | inhibition at 3 µM (Cav1.2 [2]) | inhibition at 1 µM (Cav1.2 [3]) | inhibition at 10 µM (hERG [4]) | inhibition at 1 µM (hERG [5]) | IC50 [6] | other results
1 | CS(=O)(=O)c1cccc(C(=O)N2CCC(N(C3CC3)S(=O)(=O)c3cccc(C(F)(F)F)c3)CC2)c1 | 15% |  |  |  |  |  | 
2 | CS(=O)(=O)c1ccc(C(=O)N2CCC(N(C3CC3)S(=O)(=O)c3cccc(C(F)(F)F)c3)CC2)cc1 | 52% |  |  |  |  |  | 
3 | O=C(c1ccc(OC(F)(F)F)cc1)N1CCC(N(C2CC2)S(=O)(=O)c2cccc(C(F)(F)F)c2)CC1 |  | 88% | 73% | 77% | 0% | 300 nM | 
4 | O=C(c1ccccc1OC(F)(F)F)N1CCC(N(C2CC2)S(=O)(=O)c2cccc(C(F)(F)F)c2)CC1 |  |  |  | 75% | 21% | 120 nM | Activity (Rattus norvegicus [7]): 17%; Activity (Rattus norvegicus [8]): 23%; half-life [9]: 1.6 h; clearance [10]: 65 mL/min/kg; AUC/dose (Rattus norvegicus [11]): 0.23 µM·kg·h/mg; bioavailability [12]: 47%; remaining at 1 h, 1 µM [13]: 21%; remaining at 1 h, 1 µM [14]: 1%
5 | COC(=O)c1cccc(C(=O)N2CCC(N(C3CC3)S(=O)(=O)c3cccc(C(F)(F)F)c3)CC2)c1 |  |  |  | 66% | 2.4% | 380 nM | 
6 | NC(=O)c1ccccc1C(=O)N1CCC(N(C2CC2)S(=O)(=O)c2cccc(C(F)(F)F)c2)CC1 | 15% | 17% | 11% |  |  |  | 
7 | CN(C)c1cccc(C(=O)N2CCC(N(C3CC3)S(=O)(=O)c3cccc(C(F)(F)F)c3)CC2)c1 |  | 63% | 40% | 51% | 0% | 240 nM | 
8 | O=C(c1cccc(OC(F)(F)F)c1)N1CCC(N(C2CC2)S(=O)(=O)c2cccc(C(F)(F)F)c2)CC1 |  | 78% | 60% | 72% | 4% | 370 nM | 
9 | CS(=O)(=O)c1ccc(F)cc1C(=O)N1CCC(N(C2CC2)S(=O)(=O)c2ccc(C(F)(F)F)cc2)CC1 | 1% |  |  |  |  |  | 
10 | CS(=O)(=O)c1ccc(F)cc1C(=O)N1CCC(N(C2CC2)S(=O)(=O)c2ccccc2C(F)(F)F)CC1 | 17% |  |  |  |  |  | 
11 | CS(=O)(=O)c1ccc(F)cc1C(=O)N1CCC(N(C2CC2)S(=O)(=O)c2cccc(OC(F)(F)F)c2)CC1 |  |  |  |  |  | 1100 nM | 
12 | CS(=O)(=O)c1cccc(S(=O)(=O)N(C2CC2)C2CCN(C(=O)c3cc(F)ccc3S(C)(=O)=O)CC2)c1 | 0% |  |  |  |  |  | 
13 | O=C(c1ccccc1)N1CCC(N(C2CC2)S(=O)(=O)c2cccc(C(F)(F)F)c2)CC1 | 42% |  |  |  |  |  | 
